Series [1] addresses Tubulin. Description: (§1) Activation of tubulin (unknown origin) polymerization. The class given is protein-complex assay, Homo sapiens. Summed up: (§2)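 Purified brain tubulin (kit), final 3.0 mg/mL, in 80.0 mM PIPES sesquisodium pH 6.9, 2.0 mM MgCl2, 0.5 mM EGTA, 1 mM GTP, 10.2% glycerol; components prewarmed to 37 °C, reaction started by adding tubulin. A340 read each minute for 1 h. Single-point % stimulation used 10 μM compound; EC50 from 3.75, 7.5, 15, 30, 60 μM.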

Series [2] addresses T1, Tubulin (Homo sapiens) (UniProt P68371+Q9H4B7+P0DPH7+P68366+Q13509+Q71U36+P04350+Q3ZCM7+P07437+P68363+Q9BQE3+Q6PEY2+Q13885+Q9BVA1+Q9BUF5). Put plainly: Activation of tubulin (unknown origin) polymerization at 10 uM. It is filed as protein-complex assay. Summed up:
as §2

The test system of series [3] is K562. Put plainly: Cytotoxicity against human K562 cells after 48 hrs by MTT assay. It is filed as functional, cell-based. Summed up: (§3)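 Log-phase cells (40000–50000 cells/mL) grown in DMEM with 10% fetal calf serum (5% CO2, 37 °C) and exposed 48 h to five concentrations, 3–5 replicates. Read-out was MTT with absorbance at 570 nm; IC50 reported as mean ± SD of three independent experiments. Resistant A549 and HeLa sublines were made by stepwise paclitaxel selection; resistance index = IC50(resistant)/IC50(sensitive).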
(In general: Formazan colour is commonly taken as a measure of viable cells.)

Series [4] can be described thus: Cytotoxicity against human QGY cells after 48 hrs by MTT assay. The class given is functional, cell-based. Summed up:
as §3

Series [5] deals with SW480. Put plainly: Cytotoxicity against human SW480 cells after 48 hrs by MTT assay. It is filed as functional, cell-based. The procedure, abridged:
as §3

In series [6] the test system is HeLa. Put plainly: Cytotoxicity against human HeLa cells after 48 hrs by MTT assay. It is filed as functional, cell-based. Summed up:
as §3

The test system of series [7] is A549. Put plainly: Cytotoxicity against human A549 cells after 48 hrs by MTT assay. It is filed as functional, cell-based. Summed up: as §3
Series [8] has as its system A549. Put plainly: Cytotoxicity against paclitaxel-resistant human A549 cells after 48 hrs by MTT assay. The conditions noted are these: A549, 48 h. The class given is functional, cell-based. The procedure, abridged: as §3
Series [9] relates to Mus musculus. Put plainly: Toxicity in human A549 cells xenografted BALB/c nude mouse assessed as change in body weight at 30 mg/kg, ig. Conditions: in vivo, po. It is filed as organism-based. Also noted: dose 30 mg/kg, route intragastric. The procedure, abridged:
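Male BALB/c nude mice, 5 weeks old (18–20 g), implanted subcutaneously in the right armpit with A549 tumor fragments (3 mm3). On day 13, at 100–200 mm3, daily intragastric dosing began: 100 or 500 mg/kg test compound, or 30 mg/kg paclitaxel, in Tween-80 diluted with saline. Vehicle given ip. Tumor volume and body weight followed; n = 6; inhibition rate at day 16.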
For orientation: In xenograft studies the graft and the host belong to different species.

Series [10] concerns the target T1, Tubulin (Homo sapiens). The series is described as §1. It is filed as protein-complex assay. Summed up: as §2

A value given as a limit tells only on which side of the number the result lay.

For orientation: EC50 means the midpoint of the concentration-response curve. Read a low EC50 as an effect from little substance. For orientation: IC50 means the concentration at which inhibition is half-maximal. A low value points to inhibition by little substance. The compound `CCOC(=O)[C@]1(C(=O)Nc2ccccc2Cl)C[C@H]1c1cc(OC)c(OC)c(OC)c1` showed a concentration for a half-maximal effect (EC50) in series [1] of 16.9 µM. The Activity in [2] came out at 28.6%. Further, the concentration for half-maximal inhibition (IC50) in [3] (Homo sapiens, K562, 48 h) was found to be 20.7 µM; in series [4] (Homo sapiens, QGY, 48 h) it was 28 µM; in [5] (Homo sapiens, SW480, 48 h), 25.6 µM; in series [6] (Homo sapiens, HeLa, 48 h) it was 42.4 µM; in [7] (Homo sapiens, A549, 48 h), 13.4 µM.
`CCOC(=O)C1(C(=O)Nc2ccccc2)CC1c1cc(OC)c(OC)c(OC)c1` (cis isomer) had an Activity in series [2] of 23.2%.
On to `CC(=O)O[C@H]1C(=O)[C@@]2(C)[C@H]([C@H](OC(=O)c3ccccc3)[C@]3(O)C[C@H](OC(=O)[C@H](O)[C@@H](NC(=O)c4ccccc4)c4ccccc4)C(C)=C1C3(C)C)[C@]1(OC(C)=O)CO[C@@H]1C[C@@H]2O` [PACLITAXEL], for which the EC50 in [1] is 1.23 µM. The values for the Activity in [2] and in series [9] were 245% and “Toxic”, respectively. Besides, the IC50 came out at 1.04 µM in [8]; 0.0157 µM in series [3] (Homo sapiens, K562, 48 h); 0.0113 µM in series [4] (Homo sapiens, QGY, 48 h); 0.0121 µM in [5] (Homo sapiens, SW480, 48 h); 0.0082 µM in [7] (Homo sapiens, A549, 48 h).
As for `CCOC(=O)C1(C(=O)NCCc2ccccc2F)CC1c1cc(OC)c(OC)c(OC)c1` (trans isomer), the IC50 was 79.1 µM in series [3] (k562); 46.8 µM in series [4] (qgy); 16.9 µM in [5] (sw480); greater than 100 µM in [6] (hela); 31.1 µM in series [7] (a549).
Turning to `CCOC(=O)C1(C(=O)Nc2ccccc2Cl)CC1c1cc(OC)c(OC)c(OC)c1` (stereo in doubt; cis), the IC50 in series [3] (k562) is 41.4 µM; in [4] (Homo sapiens, QGY, 48 h) it was 36.1 µM; in [5] (sw480), 27.2 µM; in series [6] (hela), 22.1 µM; in series [7] (Homo sapiens, A549, 48 h), 18 µM.
For the compound `CCOC(=O)[C@@]1(C(=O)Nc2ccccc2Cl)C[C@H]1c1cc(OC)c(OC)c(OC)c1`, the IC50 in [3] (Homo sapiens, K562, 48 h) was greater than 100 µM; in series [4] (Homo sapiens, QGY, 48 h), 34.3 µM; in series [5] (Homo sapiens, SW480, 48 h), 30.1 µM; in [6] (Homo sapiens, HeLa, 48 h) it was 14.4 µM; in series [7] (Homo sapiens, A549, 48 h), 17.6 µM.
`CCOC(=O)C1(C(=O)NCc2ccc(OC)cc2)CC1c1cc(OC)c(OC)c(OC)c1` (trans isomer): in series [2], the Activity is 50%.
Take `CCOC(=O)[C@@]1(C(=O)Nc2ccccc2Cl)C[C@@H]1c1cc(OC)c(OC)c(OC)c1`: the IC50 in series [3] (Homo sapiens, K562, 48 h) was 49.4 µM; in series [4] (Homo sapiens, QGY, 48 h), greater than 100 µM; in series [5] (Homo sapiens, SW480, 48 h) it was 46.7 µM; in series [6] (Homo sapiens, HeLa, 48 h), greater than 100 µM; in series [7] (Homo sapiens, A549, 48 h), 29 µM.
Regarding `COc1cc([C@@H]2C[C@@]2(CO)C(=O)NCc2ccc(C)cc2)cc(OC)c1OC`, the IC50 was greater than 100 µM in series [3] (Homo sapiens, K562, 48 h); 58.7 µM in series [4] (Homo sapiens, QGY, 48 h); 76.3 µM in [5] (Homo sapiens, SW480, 48 h); 41.2 µM in [6] (Homo sapiens, HeLa, 48 h); 46.3 µM in series [7] (Homo sapiens, A549, 48 h).
For the compound `CCOC(=O)[C@]1(C(=O)Nc2ccccc2Cl)C[C@@H]1c1cc(OC)c(OC)c(OC)c1`, the IC50 in series [3] (Homo sapiens, K562, 48 h) was 19.5 µM; in [4] (Homo sapiens, QGY, 48 h), 34.7 µM; in series [5] (Homo sapiens, SW480, 48 h), greater than 100 µM; in series [6] (Homo sapiens, HeLa, 48 h) it was greater than 100 µM; in series [7] (Homo sapiens, A549, 48 h), 50.9 µM.
In series [2], `CCOC(=O)C1(C(=O)Nc2ccc(OC)cc2)CC1c1cc(OC)c(OC)c(OC)c1` (cis isomer) registered an Activity of 25%.
With `COc1cc([C@@H]2C[C@@]2(CO)C(=O)Nc2ccccc2Cl)cc(OC)c1OC`, the IC50 in [3] (Homo sapiens, K562, 48 h) came to 18.4 µM; in [4] (Homo sapiens, QGY, 48 h), 24.5 µM; in series [5] (Homo sapiens, SW480, 48 h), 10.7 µM; in series [6] (Homo sapiens, HeLa, 48 h), 13.3 µM; in series [7] (Homo sapiens, A549, 48 h), 11.4 µM.
With `CCOC(=O)C1(C(=O)Nc2ccc(F)cc2)CC1c1cc(OC)c(OC)c(OC)c1` (trans isomer) [listing 1 of 2 here], the IC50 was greater than 100 µM in series [3] (k562); 36.1 µM in [4] (qgy); 42 µM in series [5] (sw480); 36.8 µM in series [6] (hela); 28 µM in series [7] (a549).
The corresponding values for `CCOC(=O)C1(C(=O)NCCc2cccc(F)c2)CC1c1cc(OC)c(OC)c(OC)c1` (trans isomer) are greater than 100 µM, greater than 100 µM, 79.3 µM, 58.2 µM and 64.3 µM.
`COc1cc([C@@H]2C[C@]2(CO)C(=O)Nc2ccccc2)cc(OC)c1OC` returned an EC50 in series [1] of 14.3 µM. Moreover, in [2], the Activity was found to be 31.5%. Besides, the IC50 in series [3] (Homo sapiens, K562, 48 h) is greater than 100 µM; in [4] (Homo sapiens, QGY, 48 h), 51.3 µM; in series [5] (Homo sapiens, SW480, 48 h) it was 33.3 µM; in [6] (Homo sapiens, HeLa, 48 h), 32 µM; in [7] (Homo sapiens, A549, 48 h) it was 24.1 µM.
Regarding `COc1cc([C@H]2C[C@@]2(CO)C(=O)Nc2ccccc2)cc(OC)c1OC`, the IC50 is greater than 100 µM in series [3] (Homo sapiens, K562, 48 h); greater than 100 µM in series [4] (Homo sapiens, QGY, 48 h); greater than 100 µM in series [5] (Homo sapiens, SW480, 48 h); greater than 100 µM in series [6] (Homo sapiens, HeLa, 48 h); greater than 100 µM in series [7] (Homo sapiens, A549, 48 h).
For `CCOC(=O)C1(C(=O)NCCc2ccc(F)cc2)CC1c1cc(OC)c(OC)c(OC)c1` (cis isomer), the Activity in series [2] was 40.8%.
Same read-out and setting: with `CCOC(=O)C1(C(=O)Nc2ccc(F)cc2)CC1c1cc(OC)c(OC)c(OC)c1` (trans isomer) [listing 2 of 2 here] the figure was 7.9%.
In the case of `COc1cc([C@H]2C[C@]2(CO)C(=O)Nc2ccccc2)cc(OC)c1OC`, the IC50 in [3] (Homo sapiens, K562, 48 h) is greater than 100 µM; in series [4] (Homo sapiens, QGY, 48 h) it was greater than 100 µM; in [5] (Homo sapiens, SW480, 48 h), greater than 100 µM; in series [6] (Homo sapiens, HeLa, 48 h), greater than 100 µM; in [7] (Homo sapiens, A549, 48 h), greater than 100 µM.
`CCOC(=O)[C@]1(C(=O)Nc2ccccc2)C[C@@H]1c1cc(OC)c(OC)c(OC)c1`: the IC50 in series [3] (Homo sapiens, K562, 48 h) was greater than 100 µM; in series [4] (Homo sapiens, QGY, 48 h), 38.1 µM; in series [5] (Homo sapiens, SW480, 48 h) it was 31.7 µM; in series [6] (Homo sapiens, HeLa, 48 h), greater than 100 µM; in [7] (Homo sapiens, A549, 48 h), 21.3 µM.
For `CCOC(=O)[C@]1(C(=O)NCc2ccc(C)cc2)C[C@H]1c1cc(OC)c(OC)c(OC)c1`, the Activity entry was “Dose-dependent effect” in series [10] and 79.3% in series [2]. This compound registered an EC50 in [1] of 5.83 µM. The half-inhibitory concentration (IC50) is greater than 100 µM in series [3] (Homo sapiens, K562, 48 h); 32.1 µM in series [4] (Homo sapiens, QGY, 48 h); 36.4 µM in series [5] (Homo sapiens, SW480, 48 h); 28.5 µM in series [6] (Homo sapiens, HeLa, 48 h); 13.3 µM in series [7] (Homo sapiens, A549, 48 h).
For the compound `CCOC(=O)[C@@]1(C(=O)Nc2ccccc2)C[C@@H]1c1cc(OC)c(OC)c(OC)c1`, the IC50 in series [3] (Homo sapiens, K562, 48 h) was greater than 100 µM; in series [4] (Homo sapiens, QGY, 48 h), greater than 100 µM; in series [5] (Homo sapiens, SW480, 48 h) it was greater than 100 µM; in series [6] (Homo sapiens, HeLa, 48 h) it was greater than 100 µM; in [7] (Homo sapiens, A549, 48 h) it was greater than 100 µM.
With `CCOC(=O)C1(C(=O)NCc2ccc(F)cc2)CC1c1cc(OC)c(OC)c(OC)c1` (trans isomer), the IC50 in series [3] (k562) was 43.1 µM; in series [4] (qgy), greater than 100 µM; in series [5] (sw480) it was 28.4 µM; in series [6] (hela), 27.8 µM; in series [7] (a549) it was 34.1 µM.
In turn, `CCOC(=O)C1(C(=O)Nc2cccc(Cl)c2)CC1c1cc(OC)c(OC)c(OC)c1` (stereo in doubt; cis) [listing 1 of 2 here] showed an Activity in [2] of 50%.
For `CCOC(=O)C1(C(=O)Nc2cccc(Cl)c2)CC1c1cc(OC)c(OC)c(OC)c1` (stereo in doubt; cis) [listing 2 of 2 here], the IC50 in [3] (Homo sapiens, K562, 48 h) stood at 52.1 µM; in [4] (qgy), 46.3 µM; in [5] (Homo sapiens, SW480, 48 h), 37.4 µM; in series [6] (hela) it was 35.1 µM; in series [7] (Homo sapiens, A549, 48 h), 25.6 µM.

Values taken from ChEMBL document CHEMBL2311397, “Design and synthesis of cyclopropylamide analogues of combretastatin-A4 as novel microtubule-stabilizing agents” (J Med Chem, 2013).
